# Screening data: PubChem, several laboratories
# KLK5 inh: human KLK5 protease inhibitors, primary screen, biochemical, 1536-well; recombinant hK5, fluorogenic AMC substrate cleavage; inhibition, % at 5 µM; actives 0.59% (n = 210,000); AID 873, 2007;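 active = inhibition of 40% or more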;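 also: 0% = enzyme controls without compound and 100% = no-enzyme blanks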
# Target sequence (Q9Y337 67-293 limits assumed): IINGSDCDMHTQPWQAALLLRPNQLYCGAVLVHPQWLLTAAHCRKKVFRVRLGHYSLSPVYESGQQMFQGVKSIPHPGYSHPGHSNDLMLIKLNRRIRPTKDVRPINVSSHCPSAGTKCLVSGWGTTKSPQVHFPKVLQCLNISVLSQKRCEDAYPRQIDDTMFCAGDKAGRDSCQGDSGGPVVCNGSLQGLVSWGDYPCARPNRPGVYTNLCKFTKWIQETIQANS
# FXIIa inh: human FXIIa protease inhibitors, primary screen, biochemical, 1536-well. actives 0.3% (n = 220,000). AID 800, 2007. purified FXIIa, Boc-QGR-AMC fluorogenic substrate, 2 h. Coagulation factor XII (Homo sapiens), P00748. inhibition, % at 5 µM; in the data active = inhibition above about 40%;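 also: 0% = enzyme with no compound and 100% = blank without enzyme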
# thrombin 1536: human alpha-thrombin inhibitors, primary screen, counter-screen for coagulation protease inhibitor project, biochemical, 1536-well, fluorogenic AMC substrate | Prothrombin (Homo sapiens), P00734 | Boc-VPR-AMC fluorogenic substrate cleavage | inhibition, % at 5 µM | actives 0.26% (n = 220,000) | AID 1046, 2008;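 active = inhibition at or above 40%; inactive = inhibition below 40%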;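 also: 0% = enzyme with no compound and 100% = wells without enzyme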
#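 System: Human alpha-thrombin protein | Medium: pH 7.5 Tris (50 mM) with NaCl 150 mM, Tween 20 0.05% | Times: Enzyme reaction carried out at room temperature | Detection: AMC fluorescence, 355/460 nm | Evaluation: Percent inhibition scaled between no-compound controls and no-enzyme blanks | Benchmarks: Enzyme without compound as high, wells lacking enzyme as low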
# PGE2 EP2 inh: human EP2 receptor antagonists, primary screen, TR-FRET cAMP, C6 glioma cells; C6 glioma cells expressing human EP2; cells stimulated with saturating PGE2; inhibition, % at 25 µM; actives 0.52% (n = 260,000);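 active = percent inhibition above 40 after rounding to a whole number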;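 also: rat C6 glioma host cells with rolipram phosphodiesterase inhibitor present; the protocol text gives 20 µM as final concentration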
# Target sequence (P43116 whole entry, looked up): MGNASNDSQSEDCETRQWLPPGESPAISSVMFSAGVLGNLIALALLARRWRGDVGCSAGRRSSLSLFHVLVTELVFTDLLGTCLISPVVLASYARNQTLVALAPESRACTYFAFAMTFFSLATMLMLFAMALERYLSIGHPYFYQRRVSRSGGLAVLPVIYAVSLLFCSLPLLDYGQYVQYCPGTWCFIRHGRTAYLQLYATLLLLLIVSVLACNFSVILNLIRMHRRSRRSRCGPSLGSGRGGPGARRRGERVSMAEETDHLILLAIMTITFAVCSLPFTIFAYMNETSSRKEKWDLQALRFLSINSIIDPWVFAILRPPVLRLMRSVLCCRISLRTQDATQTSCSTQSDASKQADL
# FXIa inh 1536: human FXIa protease inhibitors, primary screen, biochemical, 1536-well; inhibition, % at 5 µM; AID 798, 2007; actives 0.14% (n = 220,000); purified FXIa, Boc-Glu-Ala-Arg-AMC fluorogenic substrate;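 active = inhibition of at least 40%; inactive = inhibition below 40%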;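 also: fluorescence of freed AMC excited at 355 nm; 0% = enzyme without compound and 100% = no enzyme blank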
# EP2 mod: EP2 receptor modulators, cAMP readout, primary screen, cell-based, HTRF cAMP, PGE2 stimulation. Prostaglandin E2 receptor EP2 subtype (Homo sapiens), P43116. EP2-expressing cells, cAMP HTRF FRET, PGE2 co-stimulation. induction, % at 25 µM. actives 0.83% (n = 260,000);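 active = compounds whose cAMP rise, as percent of the full-agonist control response, exceeds 60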;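 also: rat C6 glioma line stably carrying human EP2 under a CMV promoter; the protocol text gives 20 µM as final concentration; 100% = response of wells given 1 µM PGE2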
# Starred values were filed as active, the others as inactive; x = no result given; ! = a repeat was not active. The list is not random: actives were taken first. Their share in the collection is about 2.1%.
SMILES,KLK5 inh,FXIIa inh,thrombin 1536,PGE2 EP2 inh,FXIa inh 1536,EP2 mod
CCN(CC)S(=O)(=O)c1cccc(NC(=O)/C=C/c2cccc([N+](=O)[O-])c2)c1,67.3*,4.1,95.4*,16.5,9.3,2.4
CCOC(=O)c1cc2c(=O)n3ccccc3nc2n(CC2CCCO2)c1=NC(C)=O (stereo not given),x,x,x,11.0,x,x
CCCc1nnc(SCC(=O)N2CCCCC2)n1CC1CCCO1 (stereo not given),56.8*,21.0,17.4,6.9,-0.1,2.6
COc1ccc(C(=O)NC(=S)N2CCCCC2)cc1,43.6*,33.4,19.3,9.3,16.9,-9.3
CC(C)c1nnc(NC(=O)c2cnccn2)s1,37.3,25.1,40.9*,2.1,15.1,29.5
CCc1ccc2[nH]c(=O)c(CN(CCO)C(=O)c3ccc(C)cc3)cc2c1,x,x,x,8.8,x,-13.2
O=C(Nc1ccccc1N1CCCCC1)c1ncoc1-c1cccs1,x,x,x,x,x,66.3*
O=C(O)c1ccccc1SCC(=O)N1CCCCC1,-0.4,7.8,2.3,11.2,4.8,-2.9
COC(=O)C1=C(C)OC(N)=C(C#N)C1c1cc2cccc(C)c2[nH]c1=O (stereo not given),x,x,x,12.5,x,-65.9
CCC(C)(C)NC(=O)CN(C(=O)c1snc(C(N)=O)c1N)c1cc(C)cc(C)c1,x,x,x,15.6,x,-26.7
COc1cc2cc(C)c(SCC(=O)Nc3ccccc3Br)nc2cc1OC,x,x,x,19.0,x,48.1
COc1cc(CCC(=O)OCC(=O)Nc2ccccc2C(C)C)cc(OC)c1OC,-1.0,8.4,0.8,6.6,6.6,7.6
COc1ccc(OC)c(S(=O)(=O)N2CCC(C(=O)NCCO)CC2)c1,x,x,x,8.1,x,11.5
O=C(N/N=C/c1cccc([N+](=O)[O-])c1)c1cccc2cc[nH]c12,3.2,6.7,1.6,2.5,-7.9,-3.5
CSc1ccc(NC(=O)Nc2ccc(C(=O)NCC(=O)O)cc2)cc1,63.6*,2.1,-7.8,22.1,-1.8,-21.5
CN1CCc2c(n(CC(O)CN(CCO)CCO)c3ccccc23)C1=O (stereo not given),0.9,10.2,1.7,3.4,3.6,-2.9
CCc1ccc2nc(SCC(=O)N3c4ccccc4CC3C)c(C#N)cc2c1 (stereo not given),x,x,x,8.6,x,64.3*
CCC(C(=O)OCC(=O)Nc1ccc(SC(F)F)cc1)c1ccccc1 (stereo not given),23.8,-2.5,51.2*,7.5,2.5,24.5
COc1cc(C(=O)Nc2ccc(S(=O)(=O)Nc3cc(C)on3)cc2)cc(OC)c1OC,47.0*,-3.4,15.8,3.7,9.6,14.0
CC(=O)c1ccc(OCC(O)CN2C(C)CCCC2C)cc1 (stereo not given),52.4*,12.5,13.8,9.1,2.3,-1.2
Nc1nc(-c2cccnc2)nn1C(=O)CCc1ccccc1,x,x,x,9.6,x,x
CCc1ccc(-n2c(SCC(=O)NC(C)(C)C)nnc2-c2ccccn2)cc1,x,x,x,3.1,x,-11.8
Cc1ccsc1C(=O)NCCC(c1ccccc1)c1ccccc1,34.7,48.2*,17.3,4.9,17.4,11.4
Cc1ccc(S(=O)(=O)NCCC(c2ccccc2)c2ccco2)cc1 (stereo not given),-9.9,3.1,-4.2,4.3,14.6,64.4*
Cc1c(NS(=O)(=O)c2ccc(Cl)c(C(=O)OCC(=O)NCc3ccco3)c2)c(=O)n(-c2ccccc2)n1C,24.1,17.4,45.8*,3.7,18.5,-12.9
SMILES,KLK5 inh,FXIIa inh,thrombin 1536,PGE2 EP2 inh,FXIa inh 1536,EP2 mod
CCOC(=O)c1ccc(N2C(=O)C(O)=C(C(C)=O)C2c2ccco2)cc1 (stereo not given),x,x,x,20.0,x,26.7
COc1ccc(-c2nc3ccccc3n2Cc2ccc(C)cc2)cc1,-6.7,17.7,-1.5,9.2,-0.1,62.4*
CCc1ccc(C(=O)COC(=O)c2cccc(N3C(=O)c4c(C)nc5ccccc5c4C3=O)c2)cc1,51.5*,17.3,8.9,2.8,0.3,16.8
Fc1ccc(Cn2cccc2C2=NC(c3ccccc3)CO2)cc1 (stereo not given),-7.9,2.7,-9.7,1.4,-2.5,61.2*
COc1ccc(/C=C/C(=O)NC(=S)Nc2ccc(S(=O)(=O)Nc3nc(C)cc(C)n3)cc2)cc1,x,x,x,25.6,x,-118.6
COc1ccc(-n2cnnn2)c(N)c1,x,x,x,8.9,x,-32.8
COC(=O)[C@@H](NC(=O)O[C@@H]1C(=O)c2ccc(OC)cc2O[C@H]1c1cccc(C(F)(F)F)c1)C(C)C,-12.0,6.2,-1.7,x,-7.9,61.6*
COC(=O)CN1C(=O)C2(SC(NC(C)=O)=NN2C(C)=O)c2ccccc21 (stereo not given),x,x,x,14.9,x,-9.8
Cn1c(/C(C#N)=C/C2CC=CCC2)nc2ccccc21 (stereo not given),46.5*,6.1,6.9,17.3,3.5,-24.3
Cc1nc2ccc(C(=O)N3CCCC(n4nc(-c5ccco5)ccc4=O)C3)cc2[nH]1 (stereo not given),x,x,x,x,x,-7.5
Cc1cc(-c2n[nH]c(=S)n2/N=C/c2cc([N+](=O)[O-])ccc2Cl)n[nH]1,47.0*,14.5,33.0,6.4,8.0,19.0
C=CCn1c(O)c(N=NC(=S)Nc2ccccc2F)c2cc(S(=O)(=O)N3CCOCC3)ccc21,20.3,54.8*,-2.0,3.6,34.5,-19.9
CC(C)[C@H]1CN(Cc2ccccc2F)CCN1C(=O)c1ccccn1,x,x,x,x,x,-47.5
CC(C)(C)c1nc2ccccc2c2nn(CC(=O)N3CCCCC3)c(=O)n12,x,x,x,5.0,x,9.8
O=Nc1ccc(NOC(=O)c2ccc(Br)cc2)cc1,1.7,39.2,0.9,14.6,4.8,14.4
Cn1cc(C(=O)NCc2cccs2)c(=O)c2cc(S(=O)(=O)N3CCCC3)ccc21,-6.3,2.7,73.9*,9.1,-2.2,-64.1
Cc1ccc(S(=O)(=O)NC2(C(F)(F)F)NC(=O)N(C)C2=O)cc1 (stereo not given),67.4*,21.6,13.8,-1.6,7.2,0.5
O=[N+]([O-])c1ccc(NC(=S)NCCc2ccccc2)cc1,-17.9,16.9,4.4,19.5,6.5,-75.7
Nc1nc(-c2ccco2)nn1C(=O)c1cccnc1,-10.3,27.5,64.3*,1.6,-5.8,-14.9
Cc1cc2c(o1)c1cnn(CC(=O)NC(C)c3ccccn3)c(=O)c1n2C(C)C (stereo not given),x,x,x,x,x,-48.2
CC1(C)CC(NC(=O)c2ccccc2C(=O)NC2CC(C)(C)NC(C)(C)C2)CC(C)(C)N1,-3.8,14.7,12.2,14.7,-0.5,8.6
CCN1CCOC(CC(=O)Nc2cccc(C)c2)C1=O (stereo not given),x,x,x,4.9,x,69.2*
CCOC(=O)C1=C(N)N2C(=O)C(C)SC2=C(C(=O)OCC)C1c1ccccc1 (stereo not given),0.7,-0.3,-9.7,8.6,-3.4,62.3*
NC(N)=N[C@@H]1C(O)[C@H](N=C(N)N)[C@@H](O)C(O)[C@H]1O (stereo not given in full),x,x,x,51.3*,x,1.2
CC(NC(=O)c1cnc2n(c1=O)CCS2)c1ccccc1 (stereo not given),41.5*,5.4,-1.9,18.6,-5.1,20.6
